Screening results (PubChem BioAssay)
Rows were chosen to be rich in hits. Some 4.8% of all compounds tested hit in one or more screens of this group.
UPR XBP1 act: adaptive UPR (XBP1) activation | CHO-XBP1 luciferase reporter, IRE1-XBP1 UPR activation, luminescence; percent of tunicamycin response, DMSO as zero | activation, % at 20 µM | hit rate 0.33% among 330,000;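 active means versus positive control, 20 µM dose yields 30% or more activation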;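 further: 100% = tunicamycin at 10 µg/mL and 0% = DMSO only wells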
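Assay system: IRE1-XBP1 luciferase reporter CHO line. Input: 1000 cells/well. Buffer or medium: F12 with 10% serum. Doses: 20 µM, 1% DMSO. Times: overnight seeding at 37 °C, 6 h compound treatment at 37 °C. Technique: Steady-Glo luciferase glow luminescence, 10 min after reagent addition.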
Mdm2-MdmX inh: human Mdm2/MdmX binding inhibition | AID 485346 | hit rate 3% among 330,000 | O15151+Q00987 | SaOS-2 split-luciferase Mdm2/MdmX complementation, luminescence | inhibition, % at 8 µM;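 active means inhibition of at least 50% at 8 µM in the primary screen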
Target sequence (O15151 whole entry, looked up): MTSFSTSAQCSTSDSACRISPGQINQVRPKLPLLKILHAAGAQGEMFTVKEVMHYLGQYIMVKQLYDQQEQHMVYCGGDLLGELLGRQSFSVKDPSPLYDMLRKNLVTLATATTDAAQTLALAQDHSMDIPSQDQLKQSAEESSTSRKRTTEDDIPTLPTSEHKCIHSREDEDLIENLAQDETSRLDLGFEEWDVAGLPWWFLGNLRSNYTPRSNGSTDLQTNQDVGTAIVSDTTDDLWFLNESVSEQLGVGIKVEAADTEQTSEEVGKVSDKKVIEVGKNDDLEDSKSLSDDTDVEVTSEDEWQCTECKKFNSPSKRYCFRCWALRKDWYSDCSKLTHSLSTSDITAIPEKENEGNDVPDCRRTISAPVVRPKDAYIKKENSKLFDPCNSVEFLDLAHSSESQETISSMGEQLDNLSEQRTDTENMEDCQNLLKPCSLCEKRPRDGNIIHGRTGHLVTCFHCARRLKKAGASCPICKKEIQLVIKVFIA
Target sequence (Q00987 whole entry, looked up): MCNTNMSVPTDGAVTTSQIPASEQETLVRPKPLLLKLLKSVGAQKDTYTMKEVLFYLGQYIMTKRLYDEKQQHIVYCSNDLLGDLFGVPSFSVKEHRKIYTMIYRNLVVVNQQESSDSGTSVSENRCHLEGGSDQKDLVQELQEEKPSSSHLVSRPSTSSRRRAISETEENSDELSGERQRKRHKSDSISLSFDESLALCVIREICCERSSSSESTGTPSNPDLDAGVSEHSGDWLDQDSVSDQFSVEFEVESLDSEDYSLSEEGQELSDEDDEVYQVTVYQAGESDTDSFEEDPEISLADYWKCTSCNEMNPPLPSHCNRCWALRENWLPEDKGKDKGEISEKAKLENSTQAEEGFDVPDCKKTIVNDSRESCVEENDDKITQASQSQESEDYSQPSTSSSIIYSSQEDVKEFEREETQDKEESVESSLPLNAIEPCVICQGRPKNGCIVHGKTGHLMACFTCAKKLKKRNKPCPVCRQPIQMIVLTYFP
SKKanGAS inh: SKKanGAS growth inhibition | AID 1662 | hit rate 1.3% among 300,000 | S. pyogenes SKKanGAS, kanamycin growth, BacTiter-Glo, 6 h | inhibition, % at 7.5 µM;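 active means mean replicate score, as percent of positive control median, at least 50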;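 further: strain carries kanamycin resistance gene driven by streptokinase promoter and grows in 40 µg/ml kanamycin; loss of luminescence reflects streptokinase promoter inhibition or plain growth inhibition; 0% = median of DMSO wells and 100% = positive control at its reference dose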
CHOP UPR activ: activators of apoptotic arm of unfolded protein response (CHOP) | activation, % at 10 µM | hit rate 0.34% among 330,000 | CHO-CHOP luciferase reporter, UPR activation, luminescence; percent of tunicamycin response over DMSO baseline | AID 449763;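 active means at 10 µM dose, activation of 40% or more, normalized to positive control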;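 further: 100% = tunicamycin at 10 µg/mL and 0% = DMSO alone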
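System: CHO CHOP reporter cells. Amount: 500 cells per well. Buffer or medium: F12 medium, 10% FBS. Compound dosing: one dose, 10 µM in 0.5% DMSO. Incubation: 6 h compound exposure at 37 °C after overnight seeding. Technique: Steady-Glo luciferase luminescence. Benchmarks: tunicamycin and DMSO controls.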
CSC inhib: cancer stem cell inhibition; cancer stem cell-like cells viability, luminescence; inhibition, % at 7.5 µM; hit rate 1.1% among 300,000; AID 2717; in the data active means inhibition above about 75%; tested in HMLE shEcad cells
Beta apoptosis: beta cell apoptosis inhibition; protection from apoptosis, % (no concentration beside the values); INS-1E cytokine-induced death, ATP luminescence, 48 h; percent of positive-control rescue, neutral wells zero; hit rate 0.8% among 300,000; AID 435005;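 active means Every replicate reaches about 75%, or at least half do and their mean reaches it too, limit read from the data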;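 further: 0% = cytokine-treated negative control wells and 100% = positive control rescue; higher means more ATP so stronger rescue from cytokine killing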
Numbers without * were called inactive.

`CCCCC(CC)CN1C(=O)/C(=C/c2ccncc2)SC1=S` (stereo not given) gave UPR XBP1 act -5.1, Mdm2-MdmX inh 21.1, SKKanGAS inh 86.5*, CHOP UPR activ -0.9, CSC inhib 106.6* and Beta apoptosis 88.3*.
`COc1nnc(-c2ccc(C)cc2)c2ccccc12` gave UPR XBP1 act -0.7, Mdm2-MdmX inh 22.5, SKKanGAS inh -2.4, CHOP UPR activ 1.3, CSC inhib -10.9 and Beta apoptosis -5.1.
Screening COc1ccc(-c2sc3cc4c(cc3c2C#CC2(O)CCCCC2)OCO4)cc1 returned UPR XBP1 act 0.4, Mdm2-MdmX inh 5.6, CHOP UPR activ 5.1, CSC inhib 112.0* and Beta apoptosis -9.4.
CCOC(=O)c1cc(CC)sc1NC(=O)c1ccc(N2C(=O)CCC2=O)cc1 was read as UPR XBP1 act 1.6, Mdm2-MdmX inh 29.6, SKKanGAS inh 55.0*, CHOP UPR activ 0.8, CSC inhib 12.0 and Beta apoptosis -0.5.
For CCCCNC(=O)Cn1cnc2sc(C)c(S(=O)(=O)N3CCN(c4ccccc4OC)CC3)c2c1=O the results were UPR XBP1 act 0.3, Mdm2-MdmX inh -5.9, SKKanGAS inh 18.2, CHOP UPR activ 0.3, CSC inhib -8.8 and Beta apoptosis 0.9.
Screening O=C/C=C/c1c(-c2ccccc2)cc2oc3ccccc3cc1-2 returned UPR XBP1 act 5.3, Mdm2-MdmX inh -2.9, SKKanGAS inh 10.3, CHOP UPR activ 4.2, CSC inhib 98.5* and Beta apoptosis 0.9.
Screening COc1ccc2nc(NC(=O)c3cc(C)oc3C)sc2c1 returned UPR XBP1 act 3.5, Mdm2-MdmX inh -64.8, SKKanGAS inh 9.9, CHOP UPR activ 5.9 and Beta apoptosis 23.5.
C=CCN(C(=O)CNC(=O)c1ccco1)C(C(=O)NC1CCCC1)c1ccc(OC)cc1 (stereo not given) was read as UPR XBP1 act -2.5, Mdm2-MdmX inh 7.6, SKKanGAS inh 2.8, CHOP UPR activ -0.5, CSC inhib 29.5 and Beta apoptosis 2.1.
Screening Cc1ccc(S(=O)(=O)n2nc(C)cc2C)cc1 returned UPR XBP1 act 3.4, Mdm2-MdmX inh 5.2, SKKanGAS inh -5.0, CHOP UPR activ 0.4, CSC inhib -9.1 and Beta apoptosis 0.0.
CC(C)c1nc(N2CCCC2)c(C#N)c2c1CCCC2 was read as UPR XBP1 act -1.4, Mdm2-MdmX inh 14.2, SKKanGAS inh 93.1*, CHOP UPR activ 4.4, CSC inhib 48.1 and Beta apoptosis 2.8.
`Cc1cccc(/C=C2/S/C(=N/N=C3\CC4CCC3(C)C4(C)C)NC2=O)c1` (stereo not given) gave UPR XBP1 act 1.3, Mdm2-MdmX inh 35.5, SKKanGAS inh 125.1*, CHOP UPR activ -1.7, CSC inhib -8.5 and Beta apoptosis 6.1.
`CCN(Cc1ccccc1)C(=O)c1cc2c(OC)c(OC)c(OC)cc2[nH]1` gave UPR XBP1 act -0.1, Mdm2-MdmX inh 30.9, SKKanGAS inh -9.1, CHOP UPR activ 0.5, CSC inhib -19.1 and Beta apoptosis -0.4.
CCCCn1c(NS(=O)(=O)c2ccc(C)cc2)c(S(=O)(=O)c2ccccc2)c2nc3ccccc3nc21 was read as SKKanGAS inh 45.1, CSC inhib 107.8* and Beta apoptosis 3.2.
`CC(=O)c1ccc(-c2cc([C@H]3[C@H]4C=CC[C@@H](C)[C@@H]4C(=O)N3Cc3ccccc3)ccc2F)cc1` gave UPR XBP1 act -2.1, Mdm2-MdmX inh 15.6, SKKanGAS inh 32.7, CHOP UPR activ -1.2, CSC inhib 114.6* and Beta apoptosis 0.0.
`COc1ccc(CC(=O)NCc2ccccc2)cc1` gave UPR XBP1 act -3.2, Mdm2-MdmX inh 47.1, SKKanGAS inh -10.1, CHOP UPR activ 2.6, CSC inhib 62.2 and Beta apoptosis -1.7.
Screening Cc1ccc(CSc2cc(C)[nH]c(=O)n2)cc1 returned UPR XBP1 act -1.9, Mdm2-MdmX inh 14.9, SKKanGAS inh 10.2, CHOP UPR activ -1.0 and CSC inhib -9.2.
For O=[N+]([O-])c1ccc(N/N=C/c2ccc[nH]2)cc1 the results were CSC inhib 88.4* and Beta apoptosis 4.1.
For Cc1ccc(Nc2cc(C(=O)NCCCN3CCOCC3)c3ccccc3n2)cc1C the results were UPR XBP1 act 1.4, Mdm2-MdmX inh 13.1, SKKanGAS inh 3.2, CHOP UPR activ 3.9 and CSC inhib -13.6.
`Cc1ccccc1OCCCCc1c(C)n[nH]c1C` gave UPR XBP1 act -0.1, Mdm2-MdmX inh 22.1, SKKanGAS inh 94.5*, CHOP UPR activ 2.4, CSC inhib 5.2 and Beta apoptosis 49.4.
`COC(=O)N1C(=O)[C@](CC(C)C)(c2ccccc2)N1C(=O)OC` gave SKKanGAS inh 0.3, CSC inhib 7.3 and Beta apoptosis -11.1.
Screening COc1ccc2sc(-c3ccc(SC)cc3)c(C#CCO)c2c1 returned UPR XBP1 act 10.1, Mdm2-MdmX inh -67.9, CHOP UPR activ 3.8, CSC inhib 83.0* and Beta apoptosis 15.7.
Screening COc1cccc(N2CCN(C(=O)CNC(=O)c3sc4ccccc4c3Cl)CC2)c1 returned UPR XBP1 act -6.6, Mdm2-MdmX inh 31.5, SKKanGAS inh 17.9, CHOP UPR activ 0.5, CSC inhib 2.7 and Beta apoptosis 2.3.
`O=C(c1ccc(Br)cc1)c1cc([N+](=O)[O-])ccc1N1CCOCC1` gave UPR XBP1 act 4.5, Mdm2-MdmX inh 48.0, SKKanGAS inh 4.0, CHOP UPR activ -1.8, CSC inhib 67.2 and Beta apoptosis 12.8.
`O=C(/C=C/c1ccc(Br)cc1)NC(=S)NNC(=O)c1ccco1` gave UPR XBP1 act 3.9, Mdm2-MdmX inh 16.7, SKKanGAS inh 106.0*, CHOP UPR activ -0.6, CSC inhib 18.8 and Beta apoptosis 2.0.
Screening CCN(CC(=O)Nc1ccccc1C(F)(F)F)C(=O)c1cc(-c2ccccc2)nn1-c1ccccc1 returned UPR XBP1 act -1.8, Mdm2-MdmX inh 13.6, SKKanGAS inh 50.8*, CHOP UPR activ -0.7 and Beta apoptosis -0.9.
`CCOc1ccc2nc(N3C(=O)/C(=C/c4ccccc4)NC3=S)sc2c1` gave UPR XBP1 act 8.4, Mdm2-MdmX inh -43.3, SKKanGAS inh 99.6*, CHOP UPR activ 7.2 and Beta apoptosis 14.6.
